Results from PubChem BioAssay AID463111 (Johns Hopkins Ion Channel Center, 2010).
Screen size: about 310,000 compounds; about 2,800 (0.9%) were called active.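 How the source made its calls: active means B-score of the integrated calcium signal more than 4 SD below the library mean, with starting fluorescence not abnormally high; inactive means the rest.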 The entries come from a sample that favours actives as a whole.

Experiment: RGS4 potentiators or activators, primary screen, cell-based, HEK293 M3R inducible RGS4, calcium flux (AID 463111);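 on B-score: negative B-score means reduced calcium response which marks RGS4 activation or potentiation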
Details: HEK293 M3R/inducible RGS4, carbachol calcium flux Fluo4, at 10 µM; active compounds read low
Outline: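 Test system: HEK293 cells with stable M3R and inducible RGS4; also added: carbachol at ECmax as muscarinic agonist stimulus; schedule: dye loading 30 min 37 °C, buffer rest 30 min RT; technique: kinetic calcium fluorescence imaging with Fluo4-AM dye, 2 µM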
In the case of CN1C(=O)/C(=C/c2ccc(C(=O)NC3CCCC3)cc2)Oc2ccccc21, the B-score is reported as “inactive”.
In the case of Cc1onc(C(=O)NN)c1C(=O)N1CCN(C(c2ccccc2)c2ccccc2)CC1, the B-score is reported as “inactive”.
With CCCCn1c(N)c(N(CC)C(=O)c2ccccc2C(F)(F)F)c(=O)[nH]c1=O the B-score was “inactive”.
With CCOC(=O)COc1ccc([N+](=O)[O-])cc1 the B-score was “inactive”.
For Cn1nccc1NC(=O)CC(CC(=O)O)c1ccccc1 (configuration not stated), the B-score was “inactive”.
With Cc1ccc(NC(=O)c2sccc2C)cc1[N+](=O)[O-] the B-score was “inactive”.
With Cc1ccnc(SCCn2c(N(C)Cc3ccccc3)nc3c2c(=O)n(C)c(=O)n3C)n1 the B-score was -7.93 (active).
For COC(=O)c1sc(-c2ccc(C(C)(C)C)cc2)cc1NC(=O)/C=C/C(=O)O, the B-score was -8.52 (active).
In the case of CN(CC1CCCO1)S(=O)(=O)c1ccc(C(=O)Nc2ccc([N+](=O)[O-])cc2)cc1 (configuration not stated), the B-score is reported as “inactive”.
In the case of COCCNc1cc(-c2ccccc2)nc2cc(-c3cccc(F)c3)nn12, the B-score is reported as -7.61 (active).
For COc1ccc(CCNC(=O)CC2SC(=Nc3cc(C)cc(C)c3)NC2=O)cc1OC (configuration not stated), the B-score was “inactive”.
In the case of COc1cccc(NC(=O)N2C3CCCC2CC(NC(C)=O)C3)c1 (configuration not stated), the B-score is reported as “inactive”.
With CCCCCCCCCCOC(=O)Cn1c(COc2cccc(OC)c2)[n+](C)c2ccccc21 the B-score was “inactive”.
With COc1ccccc1CCCNC(=O)C1CCC(=O)N(CCN2CCOCC2)C1 (configuration not stated) the B-score was “inactive”.
For O=C(NCC1CCCO1)c1cc2c([nH]c3ccccc32)c(-c2ccc(F)cc2)n1 (configuration not stated), the B-score was -11.5 (active).
For C=CCN(N=Nc1cccc([N+](=O)[O-])c1)c1cccc([N+](=O)[O-])c1, the B-score was “inactive”.
For S=c1[nH]nc(-c2ccc(Cl)cc2)n1CC1CCCO1 (configuration not stated), the B-score was -8.73 (active).
With CN(Cc1ccccc1)c1nc2c(c(=O)[nH]c(=O)n2C)n1CCSc1nc2ccccc2[nH]1 the B-score was “inactive”.
In the case of Cc1cccc(C(C)C)c1NC(=O)COC(=O)C1CC(=O)N(Cc2ccccc2)C1 (configuration not stated), the B-score is reported as “inactive”.
In the case of COc1cc(/C=C2/SC(=S)N(Cc3ccccc3)C2=O)cc(OC)c1O, the B-score is reported as “inactive”.
For CCc1ccc(C(=O)OCC(=O)NCC(F)(F)F)cc1, the B-score was “inactive”.
In the case of CCCCCCCCCCOC(=O)Cn1c(COc2ccc(C)cc2)[n+](C)c2ccccc21, the B-score is reported as -8.44 (active).
In the case of COCCn1c(SCC(=O)Nc2nc(C)cs2)nnc1C(C)C, the B-score is reported as “inactive”.
For COn1c(-c2ccc(Cl)cc2Cl)nc2ncccc21, the B-score was “inactive”.
For C[C@@H](C(=O)N1CCNCC1)n1cc(CCC(=O)O)nn1, the B-score was “inactive”.
For O=C(Oc1ccc(-c2nnco2)cc1)c1ccc(F)c(S(=O)(=O)N2CCOCC2)c1, the B-score was -7.43 (active).
With CCOC(=O)c1c(NC(=O)C(C)Sc2c[nH]c3ccccc23)sc2c1CCC2 (configuration not stated) the B-score was -7.36 (active).
With Cc1cc([N+](=O)[O-])ccc1NC1CCCC1 the B-score was “inactive”.
With COc1ccc(-c2cc(C(=O)N(C)Cc3ccccc3)c3ccccc3n2)cc1 the B-score was -8.16 (active).
In the case of COc1ccc(N(CC(=O)Nc2cc(OC)ccc2OC)S(=O)(=O)c2c(C)noc2C)cc1, the B-score is reported as “inactive”.
In the case of CCS(=O)(=O)C1=NSC2=NC(=O)/C(=C\c3ccc(OS(=O)(=O)c4ccccc4)cc3)C(=N)N21, the B-score is reported as “inactive”.
In the case of O=C(NCCCO)c1cc2c([nH]c3ccccc32)c(-c2ccc(F)cc2)n1, the B-score is reported as “inactive”.
In the case of CCOc1ccc2[nH]c(=O)c(CN(Cc3nnnn3CCc3ccccc3)CC3CCCO3)cc2c1 (configuration not stated), the B-score is reported as “inactive”.
In the case of OC(CN=c1sc2ccccc2n1CC(O)COc1ccccc1)COc1ccccc1 (configuration not stated), the B-score is reported as -10.8 (active).
In the case of O=C(Nc1cccn(Cc2c(Cl)cccc2Cl)c1=O)c1ccc(Cl)cc1, the B-score is reported as “inactive”.
In the case of CCC(C(=O)OC)n1cnc2scc(-c3ccc(C)cc3)c2c1=O (configuration not stated), the B-score is reported as “inactive”.
In the case of COc1ccc(C2=NN(C(=O)CSc3nc(=O)n4ccc(C)cc4n3)C(c3ccc(C)cc3)C2)cc1 (configuration not stated), the B-score is reported as “inactive”.
For Cc1ccccc1-n1nc(SCC(=O)O)sc1=S, the B-score was “inactive”.
In the case of CCCOc1ccc(C2c3c(oc4cc(C)c(C)cc4c3=O)C(=O)N2CCCN2CCOCC2)cc1 (configuration not stated), the B-score is reported as “inactive”.
In the case of CSc1ccc(NC(=O)/C=C/C(=O)O)cc1, the B-score is reported as “inactive”.
In the case of CCOC(=O)C1=C(NC(=S)NC(=O)c2ccccc2)c2ccccc2CC1(C)C, the B-score is reported as -9.14 (active).
With COCCCn1c(CCC(=O)O)ccc1-c1ccc(F)cc1 the B-score was “inactive”.
For CCc1ccc(C(=O)NC(=S)Nc2ccccc2N2CCOCC2)cc1, the B-score was “inactive”.
With CC(C)c1ccccc1OCC(O)CN(CC(O)COc1cccc2ccccc12)C(C)C (configuration not stated) the B-score was -10 (active).
With Cc1ccc(C(=O)N/C(=C\c2cccs2)C(=O)NCCc2ccccn2)cc1C the B-score was “inactive”.
For O=C(NCc1ccco1)/C(=C/c1cccc([N+](=O)[O-])c1)NC(=O)c1ccco1, the B-score was “inactive”.
With CCN(Cc1ccncc1)C(=O)CCc1ccccc1 the B-score was “inactive”.
With CC(=O)N1CCN(c2ccccc2NC(=S)NC(=O)c2cc3ccccc3o2)CC1 the B-score was -6.98 (active).
With Cc1nn(C)cc1N1C(=O)c2cccc3c(N)ccc(c23)C1=O the B-score was -8.92 (active).
In the case of O=C(NCCc1ccccn1)c1cc(C(=O)C2CCCCC2)c[nH]1, the B-score is reported as “inactive”.
For Cc1ccc(-c2nc(CS(=O)(=O)CC(=O)NCc3ccc4c(c3)OCO4)c(C)o2)cc1, the B-score was “inactive”.
In the case of CN(C)C(=O)c1nc2ccc(Cl)cn2c1CNCc1cccc(OC(F)(F)F)c1, the B-score is reported as “inactive”.
For Cc1ccc(C)c(N2CCN(C(=O)CCc3nc4ccccc4[nH]3)CC2)c1, the B-score was “inactive”.
With CCC1CCCCN1CCCNC(=O)C1CCC(Cn2c(=O)[nH]c3ccccc3c2=O)CC1 (configuration not stated) the B-score was “inactive”.
For Cc1ccc(Cl)c(OCC(=O)NN2CCN(C)CC2)c1, the B-score was “inactive”.
For CCOc1ccc(N(C)S(=O)(=O)c2cnc[nH]2)cc1, the B-score was “inactive”.
In the case of N/C(Cc1ccc([N+](=O)[O-])cc1)=N\OC(=O)COc1ccc2ccccc2c1, the B-score is reported as -7.23 (active).
In the case of CC(=O)NCC(=O)N1CCC(n2nccc2NC(=O)CCCc2ccccc2)CC1, the B-score is reported as “inactive”.
For COc1ccc(-c2csc3ncnc(N4CCN(S(=O)(=O)c5ccccc5C#N)CC4)c23)cc1, the B-score was “inactive”.
For CN(C)C(CNC(=O)c1cccc(S(=O)(=O)Nc2ccc(Br)cc2)c1)c1ccco1 (configuration not stated), the B-score was “inactive”.
For CCCCN1C(=O)/C(=C2/C=CC=CN2C)SC1=S, the B-score was -8.69 (active).
With COc1ccccc1NC(=O)N1CCCC1C(=O)NCc1cccs1 (configuration not stated) the B-score was “inactive”.
With Cc1cc(NC(=O)COC(=O)c2ccc(F)c(S(=O)(=O)N3CCOCC3)c2)no1 the B-score was “inactive”.
With Cc1ccccc1C(=O)NC(=S)NC1CC1 the B-score was “inactive”.
For CCOc1ccc(NC(=O)C(C)N2C(=O)c3ccccc3C2=O)cc1 (configuration not stated), the B-score was “inactive”.
For CC(C)(C)c1ccc(/C=C/C(=O)Nc2ncccn2)cc1, the B-score was “inactive”.
In the case of COc1ccccc1NC(=O)CCCc1c[nH]c2ccccc12, the B-score is reported as “inactive”.
With Cc1ccc(SCC(=O)c2cc(C)c(OC(=S)N(C)C)c(C)c2)cc1 the B-score was -8.33 (active).
In the case of OCCC1CN(Cc2ccc3nsnc3c2)CCN1C1CCCCC1 (configuration not stated), the B-score is reported as “inactive”.
With Cc1cc(C)cc(C(=O)N(CCc2ccccc2)C2=CC3CCC(C2)N3C)c1 (configuration not stated) the B-score was “inactive”.
In the case of Clc1ccc(-c2ncc3ccccn23)c(Cl)c1, the B-score is reported as “inactive”.
With CCCCN1C(=O)/C(=C2/Sc3ccc(Cl)cc3N2CC)SC1=S the B-score was “inactive”.
In the case of CC(C)C(=O)Nc1cccc(NC(=S)NC(=O)C(c2ccccc2)c2ccccc2)c1, the B-score is reported as “inactive”.
In the case of CCCN(c1ccc(C)cc1)c1nc(=O)c2cccnc2s1, the B-score is reported as “inactive”.
With CNC(=O)COc1ccc(S(=O)(=O)Nc2ccccc2)cc1 the B-score was “inactive”.
For CN(C)CCCNC(=O)c1cc(C(=O)Cc2ccc(Cl)cc2)c[nH]1, the B-score was “inactive”.
With O=C(Cc1ccccc1)NNC1CC(=O)N(c2ccc(Br)cc2)C1=O (configuration not stated) the B-score was “inactive”.
With O=C(NC(Cc1ccccc1)C(=O)N1CCCC(C(F)(F)F)C1)c1ccccc1 (configuration not stated) the B-score was “inactive”.
For O=[N+]([O-])c1cc([N+](=O)[O-])c(Oc2cc(F)cc(F)c2F)cc1NN1CCCCC1, the B-score was -7.39 (active).
In the case of CC1=C(C(=O)OC2CCCCC2)C(c2cccnc2)n2ncnc2N1 (configuration not stated), the B-score is reported as “inactive”.
In the case of CCOC(=O)CNC(=O)N1c2ccccc2Sc2ccccc21, the B-score is reported as “inactive”.
For CCOC(=O)c1csc(CCNC(=O)c2oc3c(Cl)cc(C)cc3c2C)n1, the B-score was “inactive”.
In the case of Cc1ccc(S(=O)(=O)NCc2ccc(C(=O)NC3CCC(C)CC3)cc2)cc1 (configuration not stated), the B-score is reported as “inactive”.
For CC(=O)N1CCN(S(=O)(=O)c2c(F)cc(F)c(Cl)c2F)CC1, the B-score was “inactive”.
With COc1cccc(C2c3[nH]c4ccccc4c3CCN2Cc2cccc(C)n2)c1 (configuration not stated) the B-score was “inactive”.
For COc1ccc(Cc2nnc(SCC(=O)Nc3ccc(C)c(Cl)c3)[nH]c2=O)cc1, the B-score was “inactive”.
For FC(F)(F)c1cccc(NC(=S)Nc2cccc(Cl)c2)c1, the B-score was “inactive”.
With COc1ccc(/C(C)=N\NC(=O)c2ccc(-c3ccccc3)cc2)c(F)c1 the B-score was “inactive”.
For COC(=O)c1cc2nc(-c3ccccc3)cc(C(F)(F)F)n2n1, the B-score was “inactive”.
With CN(C)CCOC1c2ccccc2-c2ccccc21 the B-score was “inactive”.
For CCOc1ccccc1NC(=O)C1CCCN(S(=O)(=O)c2ccccc2)C1 (configuration not stated), the B-score was “inactive”.
In the case of CSc1ccc(/C=C2\NC(=O)NC2=O)cc1, the B-score is reported as “inactive”.
With Cc1cc(C=O)c(C)n1-c1ccc(NC2CCCCC2)c([N+](=O)[O-])c1 the B-score was -7.21 (active).
In the case of O=S(=O)(c1ccc(Br)cc1)N1CCC(c2nc3ccccc3[nH]2)CC1, the B-score is reported as “inactive”.
With CN(C)S(=O)(=O)N1CCC(Oc2cccc(C(=O)NCCCC3CCCC3)c2)CC1 the B-score was -7.71 (active).
With COc1cccc(-c2cc3nc4c(c(N5CCC6(CC5)OCCO6)n3n2)CCCC4)c1 the B-score was -7.88 (active).
For CN(C(=O)c1cccc(OC2CCN(S(=O)(=O)N(C)C)CC2)c1)C1CCOC1 (configuration not stated), the B-score was “inactive”.
For Cc1c(NC(=O)Nc2cccc([N+](=O)[O-])c2)c(=O)n(-c2ccccc2)n1C, the B-score was “inactive”.
With CCC1CCc2c(sc(NC(C)=O)c2C#N)C1 (configuration not stated) the B-score was “inactive”.
For Cc1cc(S(=O)(=O)Nc2ccc(C(=O)NCC(c3ccco3)N3CCCC3)cc2)ccc1F (configuration not stated), the B-score was “inactive”.
For COc1ccc2c(c1)C(NS(=O)(=O)OCC(Cl)(Cl)Cl)CCC2 (configuration not stated), the B-score was “inactive”.
With COC(=O)c1cccc(N(CC(=O)NCC2CCCO2)C(=O)CCC(=O)Nc2cc(C)on2)c1 (configuration not stated) the B-score was “inactive”.
